# Source: ChEMBL document CHEMBL3875168, “Synthesis and apoptosis inducing studies of triazole linked 3-benzylidene isatin derivatives” (Eur J Med Chem, 2016)
# Active and inactive are the calls of the source. No cut-off for these calls is given here.
# Experiments:
# [1] = Cytotoxicity against human DU145 cells assessed as cell growth inhibition after 48 hrs by MTT assay; type: functional, cell-based; settings: DU-145, 48 h
# Summary of the method: (§1)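 Cell lines (NCCS) grown in DMEM or RPMI with 10% FBS and antibiotic-antimycotic at 37 °C, 5% CO2, 90% humidity. Cells seeded at 3-5×10^3 per well, treated 48 h with serial dilutions in medium beside vehicle control. Medium replaced with MTT (0.5 mg/mL) for 4 h, absorbance read at 570 nm. IC50 taken from concentration-response curves; sunitinib served as reference.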
# [2] = Cytotoxicity against human A549 cells assessed as cell growth inhibition after 48 hrs by MTT assay; type: functional, cell-based; settings: A549, 48 h; summary of the method: as §1
# DU-145 [3] = test: Induction of morphological changes in human DU145 cells assessed as cell shrinkage at 1.25 to 5 uM after 48 hrs by acridine orange/ethidium bromide-dual staining based fluorescence microscopic method; type: functional
# Summary of the method: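 DU145 plated at 1×10^6 cells/mL, treated at several concentrations and kept 48 h at 37 °C in 5% CO2. Equal volumes of acridine orange and ethidium bromide (10 μg/mL) added, and cells imaged within 10 min by fluorescence microscopy (excitation 488 nm, emission 550 nm) at 200x.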
# DU-145 [4] = test: Induction of apoptosis in human DU145 cells assessed as formation of pyknotic nuclei at 2.5 to 5 uM after 48 hrs by DAPI staining based fluorescence microscopic method; type: functional, cell-based
# Summary of the method: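 DU145 treated for 48 h, PBS-washed, permeabilized with 0.1% Tween 20 for 10 min and stained with 1 μM DAPI. Nuclear morphology of control and treated cells viewed by fluorescence microscopy (excitation 359 nm, emission 461 nm) at 200x.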
# DU-145 [5] = test: Induction of apoptosis in human DU145 cells assessed as early apoptotic cells at 2.5 uM after 24 hrs by Annexin V-FITC/propidium iodide staining based flow cytometry (reference value: 2.14%); type: functional
# DU-145 [6] = test: Induction of apoptosis in human DU145 cells assessed as late apoptotic cells at 5 uM after 24 hrs by Annexin V-FITC/propidium iodide staining based flow cytometry (reference value: 5.4%); type: functional
# DU-145 [7] = test: Induction of apoptosis in human DU145 cells assessed as increase in intracellular reactive oxygen species after 6 hrs by DCFDA dye based spectrofluorometer; type: functional, cell-based
# DU-145 [8] = test: Induction of mitochondrial membrane potential loss in human DU145 cells at 1.25 uM after 24 hrs by flow cytometry (reference value: 5.39%); type: functional
# DU-145 [9] = test: Induction of mitochondrial membrane potential loss in human DU145 cells at 2.5 uM after 24 hrs by flow cytometry (reference value: 5.39%); type: functional
# DU-145 [10] = test: Induction of apoptosis in human DU145 cells assessed as necrotic cells at 5 uM after 24 hrs by Annexin V-FITC/propidium iodide staining based flow cytometry (reference value: 2.14%); type: functional
# DU-145 [11] = test: Induction of apoptosis in human DU145 cells assessed as viable cells at 5 uM after 24 hrs by Annexin V-FITC/propidium iodide staining based flow cytometry (reference value: 90.32%); type: functional; settings: DU-145, 24 h, read-out: Activity
# DU-145 [12] = test: Induction of apoptosis in human DU145 cells assessed as viable cells at 2.5 uM after 24 hrs by Annexin V-FITC/propidium iodide staining based flow cytometry (reference value: 90.32%); type: functional; settings: DU-145, 24 h, read-out: Activity
# DU-145 [13] = test: Induction of apoptosis in human DU145 cells assessed as viable cells at 1.25 uM after 24 hrs by Annexin V-FITC/propidium iodide staining based flow cytometry (reference value: 90.32%); type: functional; settings: DU-145, 24 h, read-out: Activity
smiles,measurement,setting,value
O=C1Nc2ccc(C(c3ccccc3)c3ccccc3)cc2/C1=C/c1cccc(OCc2cn(Cc3ccccc3)nn2)c1,IC50,[1],3.7 µM
same,IC50,[2],14.7 µM
same,Activity,DU-145 [3],Active
same,Activity,DU-145 [4],Active
same,Activity,DU-145 [5],18.05%
same,Activity,DU-145 [6],25%
same,Activity,DU-145 [7],Dose-dependent effect
same,Activity,DU-145 [8],64.28%
same,Activity,DU-145 [9],85.24%
same,Activity,DU-145 [10],15.46%
same,viability at 5 µM,DU-145 [11],45.9%
same,viability at 2.5 µM,DU-145 [12],64.5%
same,viability at 1.25 µM,DU-145 [13],76.5%
